Reference: ChEMBL document CHEMBL2311435, “Development of 18F-labeled picolinamide probes for PET imaging of malignant melanoma” (J Med Chem, 2013)

Columns and labels:
Bone [1] = experiment: Biodistribution in bone of C57BL/6 mouse xenografted with mouse B16F10 cells at 3.7 MBq, iv after 1 hr by gamma-scintillation counting analysis; format: ADME, organism-based, Bone element, B16-F10; settings: in vivo
How it was run: (§1)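 1.0 × 10^6 B16F10 cells in PBS injected subcutaneously into the right shoulder of C57BL/6 mice, grown to 0.5 cm (~10 day). Tail-vein injection of about 3.7 MBq (100 μCi) 18F probe in PBS (0.1 M, pH 7.4). Killed at 1.0 or 2.0 h p.i. (n = 4 per group). Tissues excised, weighed and gamma-counted; uptake expressed as %ID/g, mean ± SD.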

Kidney [2] = experiment: Drug uptake in kidney of C57BL/6 mouse xenografted with mouse B16F10 cells at 3.7 MBq, iv after 35 mins by PET imaging analysis; format: ADME, organism-based, B16-F10; settings: in vivo
How it was run: (§2)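 Dynamic small-animal PET in B16F10 tumor-bearing mice (n = 4) after tail-vein injection of ~3.7 MBq (100 μCi). Scanning began ~2.0 min post-injection and ran 35 min (6×20 s, 8×60 s, 10×150 s; 24 frames). ROI counts converted to %ID/g assuming 1 g/ml tissue density. No attenuation correction.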

Spleen [3] = experiment: Biodistribution in spleen of C57BL/6 mouse xenografted with mouse B16F10 cells at 3.7 MBq, iv after 2 hrs by gamma-scintillation counting analysis; format: ADME, organism-based, B16-F10; settings: in vivo; how it was run: as §1
[4] = Drug uptake in tumor of C57BL/6 mouse xenografted with mouse B16F10 cells at 3.7 MBq, iv after 5 mins by PET imaging analysis; format: ADME, organism-based, Neoplasm, B16-F10; settings: in vivo; how it was run: as §2
Nucleic Acid [5] = experiment: Ratio of drug uptake in tumor to muscle of C57BL/6 mouse xenografted with mouse B16F10 cells at 3.7 MBq, iv after 2 hrs by gamma-scintillation counting analysis; format: ADME, organism-based, B16-F10; settings: in vivo
How it was run: (§3)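 Same subcutaneous B16F10 model and tail-vein dose of about 3.7 MBq (100 μCi), n = 4 per group. Dissection at 1 or 2 h p.i. Gamma-counter %ID/g of tumor divided by that of blood, lung, liver or muscle, given as mean ± SD.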

Spleen [6] = experiment: Biodistribution in spleen of C57BL/6 mouse xenografted with mouse B16F10 cells at 3.7 MBq, iv after 1 hr by gamma-scintillation counting analysis; format: ADME, organism-based, B16-F10; settings: in vivo; how it was run: as §1
Stomach = experiment: Biodistribution in stomach of C57BL/6 mouse xenografted with mouse B16F10 cells at 3.7 MBq, iv after 1 hr by gamma-scintillation counting analysis; format: ADME, organism-based, B16-F10; settings: in vivo; how it was run: as §1
Nucleic Acid [7] = experiment: Ratio of drug uptake in tumor to lungs of C57BL/6 mouse xenografted with mouse B16F10 cells at 3.7 MBq, iv after 2 hrs by gamma-scintillation counting analysis; format: ADME, organism-based, B16-F10; settings: in vivo; how it was run: as §3
Intestine [8] = experiment: Biodistribution in intestine of C57BL/6 mouse xenografted with mouse B16F10 cells at 3.7 MBq, iv after 2 hrs by gamma-scintillation counting analysis; format: ADME, organism-based, B16-F10; settings: in vivo; how it was run: as §1
Mus musculus [9] = experiment: Biodistribution in eye of C57BL/6 mouse xenografted with mouse B16F10 cells at 3.7 MBq, iv after 1 hr by gamma-scintillation counting analysis; format: ADME, organism-based, B16-F10; settings: in vivo; how it was run: as §1
Mus musculus [10] = experiment: Biodistribution in tumor of C57BL/6 mouse xenografted with mouse B16F10 cells at 3.7 MBq, iv after 1 hr by gamma-scintillation counting analysis; format: ADME, organism-based, Neoplasm, B16-F10; settings: in vivo; how it was run: as §1
Kidney [11] = experiment: Biodistribution in kidney of C57BL/6 mouse xenografted with mouse B16F10 cells at 3.7 MBq, iv after 2 hrs by gamma-scintillation counting analysis; format: ADME, organism-based, B16-F10; settings: in vivo; how it was run: as §1
[12] = Drug uptake in tumor of C57BL/6 mouse xenografted with mouse B16F10 cells at 3.7 MBq, iv after 35 mins by PET imaging analysis; format: ADME, organism-based, Neoplasm, B16-F10; settings: in vivo; how it was run: as §2
Mus musculus [13] = experiment: Biodistribution in lungs of C57BL/6 mouse xenografted with mouse B16F10 cells at 3.7 MBq, iv after 1 hr by gamma-scintillation counting analysis; format: ADME, organism-based, Lung, B16-F10; settings: in vivo; how it was run: as §1
Nucleic Acid [14] = experiment: Ratio of drug uptake in tumor to muscle of C57BL/6 mouse xenografted with mouse B16F10 cells at 3.7 MBq, iv after 1 hr by gamma-scintillation counting analysis; format: ADME, organism-based, B16-F10; settings: in vivo; how it was run: as §3
Brain = experiment: Biodistribution in brain of C57BL/6 mouse xenografted with mouse B16F10 cells at 3.7 MBq, iv after 2 hrs by gamma-scintillation counting analysis; format: ADME, organism-based, B16-F10; settings: in vivo; how it was run: as §1
Heart = experiment: Biodistribution in heart of C57BL/6 mouse xenografted with mouse B16F10 cells at 3.7 MBq, iv after 1 hr by gamma-scintillation counting analysis; format: ADME, organism-based, B16-F10; settings: in vivo; how it was run: as §1
Bone [15] = experiment: Biodistribution in bone of C57BL/6 mouse xenografted with mouse B16F10 cells at 3.7 MBq, iv after 2 hrs by gamma-scintillation counting analysis; format: ADME, organism-based, Bone element, B16-F10; settings: in vivo; how it was run: as §1
Nucleic Acid [16] = experiment: Ratio of drug uptake in tumor to liver of C57BL/6 mouse xenografted with mouse B16F10 cells at 3.7 MBq, iv after 1 hr by gamma-scintillation counting analysis; format: ADME, organism-based, B16-F10; settings: in vivo; how it was run: as §3
Blood [17] = experiment: Biodistribution in blood of C57BL/6 mouse xenografted with mouse B16F10 cells at 3.7 MBq, iv after 2 hrs by gamma-scintillation counting analysis; format: ADME, organism-based, B16-F10; settings: in vivo; how it was run: as §1
Intestine [18] = experiment: Biodistribution in intestine of C57BL/6 mouse xenografted with mouse B16F10 cells at 3.7 MBq, iv after 1 hr by gamma-scintillation counting analysis; format: ADME, organism-based, B16-F10; settings: in vivo; how it was run: as §1
Muscle tissue [19] = experiment: Biodistribution in muscle of C57BL/6 mouse xenografted with mouse B16F10 cells at 3.7 MBq, iv after 2 hrs by gamma-scintillation counting analysis; format: ADME, organism-based, B16-F10; settings: in vivo; how it was run: as §1
Nucleic Acid [20] = experiment: Ratio of drug uptake in tumor to liver of C57BL/6 mouse xenografted with mouse B16F10 cells at 3.7 MBq, iv after 2 hrs by gamma-scintillation counting analysis; format: ADME, organism-based, B16-F10; settings: in vivo; how it was run: as §3
Muscle tissue [21] = experiment: Biodistribution in muscle of C57BL/6 mouse xenografted with mouse B16F10 cells at 3.7 MBq, iv after 1 hr by gamma-scintillation counting analysis; format: ADME, organism-based, B16-F10; settings: in vivo; how it was run: as §1
Nucleic Acid [22] = experiment: Ratio of drug uptake in tumor to blood of C57BL/6 mouse xenografted with mouse B16F10 cells at 3.7 MBq, iv after 1 hr by gamma-scintillation counting analysis; format: ADME, organism-based, B16-F10; settings: tumour; how it was run: as §3
Blood [23] = experiment: Biodistribution in blood of C57BL/6 mouse xenografted with mouse B16F10 cells at 3.7 MBq, iv after 1 hr by gamma-scintillation counting analysis; format: ADME, organism-based, B16-F10; settings: in vivo; how it was run: as §1
Kidney [24] = experiment: Drug uptake in kidney of C57BL/6 mouse xenografted with mouse B16F10 cells at 3.7 MBq, iv after 5 mins by PET imaging analysis; format: ADME, organism-based, B16-F10; settings: in vivo; how it was run: as §2
Mus musculus [25] = experiment: Biodistribution in lungs of C57BL/6 mouse xenografted with mouse B16F10 cells at 3.7 MBq, iv after 2 hrs by gamma-scintillation counting analysis; format: ADME, organism-based, Lung, B16-F10; settings: in vivo; how it was run: as §1
Nucleic Acid [26] = experiment: Ratio of drug uptake in tumor to blood of C57BL/6 mouse xenografted with mouse B16F10 cells at 3.7 MBq, iv after 2 hrs by gamma-scintillation counting analysis; format: ADME, organism-based, B16-F10; settings: tumour; how it was run: as §3
Mus musculus [27] = experiment: Biodistribution in eye of C57BL/6 mouse xenografted with mouse B16F10 cells at 3.7 MBq, iv after 2 hrs by gamma-scintillation counting analysis; format: ADME, organism-based, B16-F10; settings: in vivo; how it was run: as §1
Zone of skin = experiment: Biodistribution in skin of C57BL/6 mouse xenografted with mouse B16F10 cells at 3.7 MBq, iv after 1 hr by gamma-scintillation counting analysis; format: ADME, organism-based, B16-F10; settings: in vivo; how it was run: as §1
Pancreas = experiment: Biodistribution in pancreas of C57BL/6 mouse xenografted with mouse B16F10 cells at 3.7 MBq, iv after 1 hr by gamma-scintillation counting analysis; format: ADME, organism-based, B16-F10; settings: in vivo; how it was run: as §1

## CCN(CC)CCNC(=O)c1ccc([18F])cn1
Bone [1]
  Drug uptake: 2.4 % ID/g
Kidney [2]
  Drug uptake: 9.44 % ID/g
Spleen [3]
  Drug uptake: 1.13 % ID/g
[4]
  Drug uptake: 5.28 % ID/g
Nucleic Acid [5]
  Ratio: 36.79
Spleen [6]
  Drug uptake: 1.78 % ID/g
Stomach
  Drug uptake: 4.26 % ID/g
Nucleic Acid [7]
  Ratio: 24.92
Intestine [8]
  Drug uptake: 0.88 % ID/g
Mus musculus [9]
  Drug uptake: 37.47 % ID/g
Mus musculus [10]
  Drug uptake: 15.2 % ID/g
Kidney [11]
  Drug uptake: 1.03 % ID/g
[12]
  Drug uptake: 10.52 % ID/g
Mus musculus [13]
  Drug uptake: 1.58 % ID/g
Nucleic Acid [14]
  Ratio: 13.84
Brain
  Drug uptake: 0.42 % ID/g
Heart
  Drug uptake: 1.17 % ID/g
Bone [15]
  Drug uptake: 1.72 % ID/g
Nucleic Acid [16]
  Ratio: 3.79
Blood [17]
  Drug uptake: 0.19 % ID/g
Intestine [18]
  Drug uptake: 2.01 % ID/g
Muscle tissue [19]
  Drug uptake: 0.41 % ID/g
Nucleic Acid [20]
  Ratio: 5.14
Muscle tissue [21]
  Drug uptake: 1.16 % ID/g
Nucleic Acid [22]
  Ratio: 41.44
Blood [23]
  Drug uptake: 0.42 % ID/g
Kidney [24]
  Drug uptake: 24.91 % ID/g
Mus musculus [25]
  Drug uptake: 0.69 % ID/g
Nucleic Acid [26]
  Ratio: 88.25
Mus musculus [27]
  Drug uptake: 32.83 % ID/g
Zone of skin
  Drug uptake: 1.3 % ID/g
Pancreas
  Drug uptake: 1.61 % ID/g
